# How the values were obtained:
# Assay type in all cases: functional
# SNB-19 = assay: Anticancer activity against human SNB19 cells after 48 hrs by SRB assay; settings: SNB-19, 48 h
# NCI/ADR-RES = assay: Anticancer activity against human NCI/ADR-RES cells after 48 hrs by SRB assay
# ACHN = assay: Anticancer activity against human ACHN cells after 48 hrs by SRB assay
# How it was run: (§1)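 NCI five-dose screen. Cells in RPMI 1640 with 5% FBS and 2 mM L-glutamine, seeded at 5000–40,000 cells/well according to doubling time, then pre-incubated 24 h at 37 °C in 5% CO2. Drugs dissolved in DMSO, five concentrations by 10-fold or 1/2-log dilution. Cells fixed with TCA, SRB-stained, A515 read. IC50 solved from [(Ti−Tz)/(C−Tz)]×100 = 50.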
# RXF 393 = assay: Anticancer activity against human RXF393 cells after 48 hrs by SRB assay; settings: RXF 393, 48 h
# OVCAR-8 = assay: Anticancer activity against human OVCAR8 cells after 48 hrs by SRB assay; settings: OVCAR-8, 48 h
# UO-31 = assay: Anticancer activity against human UO31 cells after 48 hrs by SRB assay; settings: UO-31, 48 h
# How it was run: (§2)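 NCI-60 five-dose mode: cells in RPMI 1640 with 5% FBS and 2 mM glutamine, plated at 5000–40,000 cells/well, and preincubated 24 h, with time-zero plates TCA-fixed. Drug given at five concentrations (10-fold or ½-log serial dilutions). Cold TCA fixation 60 min at 4 °C, SRB stain, Tris solubilization, A515. IC50 taken where [(Ti−Tz)/(C−Tz)]×100 = 50.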
# SF-539 = assay: Anticancer activity against human SF539 cells after 48 hrs by SRB assay; settings: SF-539, 48 h
# UACC-62 = assay: Anticancer activity against human UACC62 cells after 48 hrs by SRB assay; settings: UACC-62, 48 h; how it was run: as §2
# NCI-H460 = assay: Anticancer activity against human NCI-H460 cells after 48 hrs by SRB assay; settings: NCI-H460, 48 h
# HCT-116 = assay: Anticancer activity against human HCT116 cells after 48 hrs by SRB assay; settings: HCT-116, 48 h; how it was run: as §1
# UACC-257 = assay: Anticancer activity against human UACC257 cells after 48 hrs by SRB assay; settings: UACC-257, 48 h; how it was run: as §2
# MOLT-4 = assay: Anticancer activity against human MOLT4 cells after 48 hrs by SRB assay; settings: MOLT-4, 48 h
# NCI-H23 = assay: Anticancer activity against human NCI-H23 cells after 48 hrs by SRB assay; settings: NCI-H23, 48 h
# MDA-MB-435 = assay: Anticancer activity against human MDA-MB-435 cells after 48 hrs by SRB assay; settings: MDA-MB-435, 48 h; how it was run: as §1
# MCF7 = assay: Anticancer activity against human MCF7 cells after 48 hrs by SRB assay; settings: MCF7, 48 h; how it was run: as §1
# RPMI-8226 = assay: Anticancer activity against human RPMI8226 cells after 48 hrs by SRB assay; settings: RPMI-8226, 48 h
# PC-3 = assay: Anticancer activity against human PC3 cells after 48 hrs by SRB assay; settings: PC-3, 48 h
# MDA-MB-468 = assay: Anticancer activity against human MDA-MB-468 cells after 48 hrs by SRB assay; settings: MDA-MB-468, 48 h
# SK-MEL-5 = assay: Anticancer activity against human SK-MEL-5 cells after 48 hrs by SRB assay; settings: SK-MEL-5, 48 h
# A549 = assay: Anticancer activity against human A549 cells after 48 hrs by SRB assay; settings: A549, 48 h; how it was run: as §1
# SNB-75 = assay: Anticancer activity against human SNB75 cells after 48 hrs by SRB assay; settings: SNB-75, 48 h
# HOP-62 = assay: Anticancer activity against human HOP62 cells after 48 hrs by SRB assay; settings: HOP-62, 48 h; how it was run: as §1
# [1] = Anticancer activity against human Hs 578T cells after 48 hrs by SRB assay; how it was run: as §1
# SN12C = assay: Anticancer activity against human SN12C cells after 48 hrs by SRB assay
# SK-MEL-28 = assay: Anticancer activity against human SK-MEL-28 cells after 48 hrs by SRB assay; settings: SK-MEL-28, 48 h
# NCI-H226 = assay: Anticancer activity against human NCI-H226 cells after 48 hrs by SRB assay; settings: NCI-H226, 48 h
# M14 = assay: Anticancer activity against human M14 cells after 48 hrs by SRB assay; settings: M14, 48 h; how it was run: as §1
# TK-10 = assay: Anticancer activity against human TK10 cells after 48 hrs by SRB assay; settings: TK-10, 48 h; how it was run: as §2
# MDA-MB-231 = assay: Anticancer activity against human MDA-MB-231 cells after 48 hrs by SRB assay; settings: MDA-MB-231, 48 h; how it was run: as §1
# [2] = read-out: LC50 (the source's name)
structure (smiles),measurement,setting,value
O=C(NCCNc1nccc(-c2c(-c3cccc(O)c3)nc3sccn23)n1)Nc1cccc(C(F)(F)F)c1,GI50,SNB-19,5.08 µM
same,TGI,SNB-19,36.2 µM
same,CC50,SNB-19; [2],> 100 µM
same,GI50,NCI/ADR-RES,26.9 µM
same,TGI,NCI/ADR-RES,> 100 µM
same,CC50,NCI/ADR-RES; [2],> 100 µM
same,GI50,ACHN,5.79 µM
same,TGI,ACHN,45.7 µM
same,CC50,ACHN; [2],> 100 µM
same,GI50,RXF 393,2.41 µM
same,TGI,RXF 393,5.1 µM
same,CC50,RXF 393; [2],12.9 µM
same,GI50,OVCAR-8,3.56 µM
same,TGI,OVCAR-8,11 µM
same,CC50,OVCAR-8; [2],37.6 µM
same,GI50,UO-31,3.25 µM
same,TGI,UO-31,16.8 µM
same,CC50,UO-31; [2],98.1 µM
same,GI50,SF-539,13.1 µM
same,TGI,SF-539,36.9 µM
same,CC50,SF-539; [2],> 100 µM
same,GI50,UACC-62,1.94 µM
same,TGI,UACC-62,6.51 µM
same,CC50,UACC-62; [2],28.2 µM
same,GI50,NCI-H460,4.79 µM
same,LC50,NCI-H460,83.5 µM
same,TGI,NCI-H460,20.8 µM
same,GI50,HCT-116,3.58 µM
same,TGI,HCT-116,11.5 µM
same,CC50,HCT-116; [2],74.3 µM
same,GI50,UACC-257,2.51 µM
same,TGI,UACC-257,6.94 µM
same,CC50,UACC-257; [2],59.8 µM
same,GI50,MOLT-4,3.6 µM
same,TGI,MOLT-4,14.6 µM
same,CC50,MOLT-4; [2],> 100 µM
same,GI50,NCI-H23,4.62 µM
same,LC50 (50% lethal concentration),NCI-H23,> 100 µM
same,TGI,NCI-H23,32.5 µM
same,GI50,MDA-MB-435,2.04 µM
same,TGI,MDA-MB-435,4.94 µM
same,CC50,MDA-MB-435; [2],41 µM
same,GI50,MCF7,3.57 µM
same,TGI,MCF7,16 µM
same,CC50,MCF7; [2],78.1 µM
same,GI50,RPMI-8226,2.52 µM
same,LC50,RPMI-8226,> 100 µM
same,TGI,RPMI-8226,5.46 µM
same,GI50,PC-3,2.94 µM
same,TGI,PC-3,12.6 µM
same,CC50,PC-3; [2],> 100 µM
same,GI50,MDA-MB-468,1.67 µM
same,TGI,MDA-MB-468,3.33 µM
same,CC50,MDA-MB-468; [2],6.67 µM
same,GI50,SK-MEL-5,2.62 µM
same,TGI,SK-MEL-5,8.43 µM
same,CC50,SK-MEL-5; [2],28.9 µM
same,GI50,A549,2.98 µM
same,LC50 (concentration giving 50% net tumour cell kill),A549,> 100 µM
same,TGI,A549,8.44 µM
same,GI50,SNB-75,2.5 µM
same,TGI,SNB-75,12.7 µM
same,CC50,SNB-75; [2],62.5 µM
same,GI50,HOP-62,8.33 µM
same,LC50 (concentration killing 50% of starting cells),HOP-62,61 µM
same,TGI,HOP-62,23.4 µM
same,GI50,[1],3.56 µM
same,TGI,[1],17.8 µM
same,CC50,[1]; [2],> 100 µM
same,GI50,SN12C,3.42 µM
same,TGI,SN12C,20 µM
same,CC50,SN12C; [2],> 100 µM
same,GI50,SK-MEL-28,2.68 µM
same,TGI,SK-MEL-28,10 µM
same,CC50,SK-MEL-28; [2],62.2 µM
same,GI50,NCI-H226,9.99 µM
same,LC50 (concentration killing 50% of tumour cells),NCI-H226,81 µM
same,TGI,NCI-H226,28.5 µM
same,GI50,M14,1.79 µM
same,TGI,M14,3.39 µM
same,CC50,M14; [2],6.41 µM
same,GI50,TK-10,3.66 µM
same,TGI,TK-10,11.1 µM
same,CC50,TK-10; [2],94.5 µM
same,GI50,MDA-MB-231,3.52 µM
same,TGI,MDA-MB-231,12.3 µM
same,CC50,MDA-MB-231; [2],> 100 µM

# From ChEMBL document CHEMBL1914423, “New imidazo[2,1-b]thiazole derivatives: synthesis, in vitro anticancer evaluation, and in silico studies” (Eur J Med Chem, 2011)
